Screens as filed in PubChem BioAssay.
In the library only some 5.7% were active in any assay of this set; here they are far more common.
SKKanGAS inh: inhibitors of SKKanGAS S. pyogenes growth in kanamycin (SK-promoter or general growth effect); inhibition, % at 7.5 µM; BacTiter-Glo, 6 h; hit rate 1.3% among 300,000;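 active means mean replicate score, as percent of positive control median, at least 50; inconclusive means mean below 50 but one replicate at or above 50; inactive means mean and every replicate below 50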;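 further: strain carries kanamycin resistance gene driven by streptokinase promoter and grows in 40 µg/ml kanamycin; loss of luminescence reflects streptokinase promoter inhibition or plain growth inhibition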
Calb FLC: affects C. albicans growth with fluconazole. C. albicans CaCi-2 (fluconazole-resistant clinical isolate) + fluconazole, Alamar Blue growth, 48 h. growth inhibition, % (no concentration beside the values). hit rate 0.57% among 300,000. AID 1979;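 active means growth inhibition above about 58% in most replicates, limit read from the data, passing the limit was not always enough; inconclusive means exactly half the replicates above a set limit; inactive means most replicates below a set limit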;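 further: all wells also contain fluconazole at 8 µg/ml as a sub-toxic cotreatment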
CSC inhib: cancer stem cell inhibition; inhibition, % at 7.5 µM; hit rate 1.1% among 300,000; AID 2717; cancer stem cell-like cells viability, luminescence; in the data active means inhibition above about 75%; inconclusive means no clear call, values can overlap the other calls; tested in HMLE shEcad cells
Beta apoptosis: blocks beta cell apoptosis. INS-1E cytokine-induced death, ATP luminescence, 48 h; percent of positive-control rescue, neutral wells zero. protection from apoptosis, % (no concentration beside the values). hit rate 0.8% among 300,000;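 active means Every replicate reaches about 75%, or at least half do and their mean reaches it too, limit read from the data; inconclusive means At least half of replicates reach the limit but their mean does not; inactive means Under half of replicates reach the limit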;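 further: higher means more ATP so stronger rescue from cytokine killing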
T cruzi inh: T. cruzi replication inhibition; T. cruzi beta-gal in NIH3T3, luminescence, 90 h; inhibition, % (test concentration not listed); hit rate 1.4% among 300,000; AID 1885;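 active means mean inhibition across valid replicates above about 55%, limit read from the data; inconclusive means mean below that limit but half or more replicates reach it; inactive means mean below it, under half of replicates reach it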;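 further: signal also drops with host cell toxicity which is not excluded here; higher percent means less beta-gal luminescence so fewer parasites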
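System – NIH/3T3 host cells with β-galactosidase reporter T. cruzi · Doses – single 50 nL compound addition per well in DMSO · Reagent – 5000 T. cruzi trypomastigotes/well · Medium – Low-serum DMEM with 2% FBS · Timing – ≥90 h infection period, 3 h prior cell attachment · Evaluation – parasite load inhibition, % · Technique – GalScreen luminescence, 60 min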
Mdm2-MdmX inh: disrupts the human Mdm2-MdmX interaction | SaOS-2 split-luciferase Mdm2/MdmX complementation, luminescence | inhibition, % at 8 µM | hit rate 3% among 330,000;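 active means inhibition of at least 50% at 8 µM in the primary screen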
Target sequence (O15151 whole entry, looked up): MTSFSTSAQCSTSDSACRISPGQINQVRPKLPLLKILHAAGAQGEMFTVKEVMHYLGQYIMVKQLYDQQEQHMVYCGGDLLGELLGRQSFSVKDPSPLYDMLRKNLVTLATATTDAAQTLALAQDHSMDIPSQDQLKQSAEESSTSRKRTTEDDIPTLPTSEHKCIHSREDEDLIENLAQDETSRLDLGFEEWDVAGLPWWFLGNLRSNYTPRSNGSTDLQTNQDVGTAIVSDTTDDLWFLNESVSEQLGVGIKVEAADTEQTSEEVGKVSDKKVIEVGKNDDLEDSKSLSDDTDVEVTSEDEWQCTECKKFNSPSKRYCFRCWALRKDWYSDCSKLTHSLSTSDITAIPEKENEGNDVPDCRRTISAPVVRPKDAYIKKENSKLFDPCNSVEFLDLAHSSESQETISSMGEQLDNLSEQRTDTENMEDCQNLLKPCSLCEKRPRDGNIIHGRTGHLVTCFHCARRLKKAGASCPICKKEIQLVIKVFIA
Target sequence (Q00987 whole entry, looked up): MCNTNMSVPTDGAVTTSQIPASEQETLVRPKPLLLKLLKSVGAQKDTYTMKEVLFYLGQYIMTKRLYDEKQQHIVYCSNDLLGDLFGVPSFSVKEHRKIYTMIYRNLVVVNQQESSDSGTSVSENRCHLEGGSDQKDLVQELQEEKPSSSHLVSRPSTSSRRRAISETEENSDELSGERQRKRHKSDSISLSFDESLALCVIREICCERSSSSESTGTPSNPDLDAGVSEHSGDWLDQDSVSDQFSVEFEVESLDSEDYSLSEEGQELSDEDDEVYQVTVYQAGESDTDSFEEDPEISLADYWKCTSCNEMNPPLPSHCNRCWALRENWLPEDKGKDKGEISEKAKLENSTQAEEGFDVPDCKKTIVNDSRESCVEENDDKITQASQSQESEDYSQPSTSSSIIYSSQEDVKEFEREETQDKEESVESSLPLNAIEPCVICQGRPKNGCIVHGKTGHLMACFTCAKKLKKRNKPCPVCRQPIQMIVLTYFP
Numbers stand for hits; 0 = inactive; ? = inconclusive; - = no result shown.

SMILES	SKKanGAS inh	Calb FLC	CSC inhib	Beta apoptosis	T cruzi inh	Mdm2-MdmX inh
Cc1cccc(-n2c(C)nc3ccc(Cl)cc3c2=O)c1	0	0	0	0	0	0
CCOC(=O)c1c(NC(=O)c2c(N)n(CCCOC)c3nc4ccccc4nc23)sc2c1CCCC2	56	0	0	0	64	0
O=C(c1ccc(N2CCCCC2)c([N+](=O)[O-])c1)N1CCC2(CC1)OCCO2	0	0	0	0	0	0
O=C(N/N=C/c1c(O)n(CCc2ccccc2)c(=O)[nH]c1=O)c1ccccc1O	103	?	0	0	0	0
O=C(N/N=C/c1c(O)n(Cc2ccc(F)cc2)c(=O)[nH]c1=O)c1ccccc1O	97	0	0	0	0	0
CCc1ccccc1NC(=O)CSc1nnc([C@@H](N)Cc2c[nH]c3ccccc23)o1	0	0	0	0	0	0
Cc1c(C)c2ccc(OCC(=O)N3C[C@H]4C[C@@H](C3)c3cccc(=O)n3C4)cc2oc1=O	0	0	0	0	0	0
Cc1ccc(/C=C2/Sc3ccc(C(=O)N4CCC5(CC4)OCCO5)cc3NC2=O)cc1	53	0	0	0	0	0
CC(NS(C)(=O)=O)c1nnc2n1-c1ccc(Br)cc1C(c1ccccc1Cl)=NC2 (stereo unspecified)	0	0	0	0	0	0
O=C(N/N=C/c1c(O)n(CCc2ccc(F)cc2)c(=O)[nH]c1=O)c1ccccc1	0	0	0	0	0	0
CCOCCCn1c(N)c(C(=O)Nc2sc3c(c2C(=O)OC)CCCC3)c2nc3ccccc3nc21	0	0	-	-	0	0
CN(C)[C@@H]1C(=O)C(C(N)=O)=C(O)[C@@]2(O)C(=O)C3=C(O)c4c(O)cccc4[C@@](C)(O)C3C[C@@H]12 (stereo partly specified)	109.5	0	0	0	0	0
CN(C)[C@@H]1C(=O)C(C(N)=O)=C(O)[C@@]2(O)C(=O)C3=C(O)c4c(O)ccc(Cl)c4[C@@](C)(O)[C@H]3C[C@@H]12	108.8	0	0	-	0	-
COc1cccc(NP(=O)(Oc2ccc(Cl)cc2)Oc2ccc(Cl)cc2)c1	56.1	0	77.2	0	0	0
COC1CC(OC2CCC3(C)C(CCC4C3CCC3(C)C(C5=CC(=O)OC5)C(OC(C)=O)CC43O)C2)OC(C)C1OC1OC(COC2OC(CO)C(O)C(O)C2O)C(O)C(O)C1O (stereo unspecified)	0	0	78.8	-	0	-
O=C1NC(=O)N(Cc2ccccc2)C(=O)/C1=C/C=C/c1ccco1	-	0	90	0	0	0
Nc1ccc(N2CCN(Cc3ccccc3Cl)CC2)c(Cl)c1	0	0	79	0	0	0
COC(=O)C1=C(c2ccc(F)cc2OCc2ccccc2)C[C@@H]2CC[C@H]1N2C(=O)N1CCCC1	-	-	0	0	-	0
CN(C)CC#CCC(O)(c1ccccc1)C1CCCC1 (stereo unspecified)	0	0	0	0	66.9	0
C1CC2OC2CC1C1CO1 (stereo unspecified)	-	-	0	0	-	0
CCCCCn1c(=O)c(C(=O)Nc2nc3ccccc3[nH]2)c(O)c2ccccc21	0	0	0	79.7	0	0
CC(C)(C#CC(=O)O)OOC(c1ccccc1)(c1ccccc1)c1ccccc1	0	0	0	0	0	0
CN1CCN(C(=O)COc2ccc(N(C)S(=O)(=O)c3ccc(F)cc3)cc2)CC1	0	0	0	0	79.2	0
CN(C)c1cc[n+](CC(O)C[n+]2ccc(N(C)C)cc2)cc1	0	0	0	0	0	0
CSc1ncc(CN2CCCC(C(=O)c3sccc3C)C2)cn1 (stereo unspecified)	0	0	0	0	0	0
SMILES	SKKanGAS inh	Calb FLC	CSC inhib	Beta apoptosis	T cruzi inh	Mdm2-MdmX inh
Cc1ccc(N/N=C/c2c(O)n(-c3ccccc3)c(=O)[nH]c2=O)cc1	0	0	96.4	0	0	0
CCCCn1c(N)c(C(=O)NCc2cccs2)c2nc3ccccc3nc21	0	0	0	0	55	0
O=C1COc2ccc(C(=O)COC(=O)Cc3ccccc3)cc2N1	0	0	0	0	0	0
CC1CCCC(NC(=O)COC(=O)c2cn(C)c3ccccc23)C1C (stereo unspecified)	-	-	0	0	-	0
Nc1c(C(=O)NCCCc2ccccc2)c2nc3ccccc3nc2n1Cc1cccs1	0	0	0	0	58	0
CC1C2Cc3ccc(O)cc3[C@]1(C)CCN2CCc1ccccc1 (stereo partly specified)	-	-	-	-	-	0
Cc1ccc(NC(=O)CSc2nnc([C@@H](N)Cc3c[nH]c4ccccc34)o2)c(C)c1	0	109	0	0	0	0
O=C(CCCc1ccccc1)NCCc1cnc[nH]1	0	0	0	0	0	0
COC1=C(OC)[C@]23CCc4ccc(OC)c(OC)c4[C@]2(CCN3C)CC1=O	-	-	0	0	-	0
COc1cccc(-n2c(O)c(C=NCCN3CCNCC3)c(=O)[nH]c2=S)c1	0	0	0	0	0	0
O=c1[nH]c(=O)n(C2CCCCCC2)c(O)c1C=NC1CCN(Cc2ccccc2)CC1	0	0	0	0	65	0
COC(=O)C1=C(c2cccc(C#N)c2)C[C@@H]2CC[C@H]1N2C(=O)N1CCCCC1	-	-	0	0	-	0
O=C(c1c[nH]cc1-c1ccccc1)c1cccc2ccccc12	0	0	0	0	57.9	0
COc1ccc2ccccc2c1CNCCc1ccccc1	0	0	0	0	0	0
COC(=O)c1nc(-c2ccc3c(n2)C(=O)C(N)=C(OC)C3=O)c(N)c(-c2ccc(OC)c(OC)c2O)c1C	0	0	112.8	110.9	0	0
CCn1cc(CN2CCCC(C(=O)c3cccc(OC)c3)C2)c(C)n1 (stereo unspecified)	0	0	0	0	58	0
Cc1ccsc1C(=O)C1CCCN(Cc2c(C)nn(C(C)C)c2C)C1 (stereo unspecified)	0	0	-	0	61.7	0
CN1CCN(C(=O)COc2ccc(S(=O)(=O)N(C)Cc3ccccc3)cc2)CC1	0	0	0	0	60.6	0
CCn1cc(C(=O)c2ccccc2)c2ccccc21	0	97	-	0	0	0
Cc1ccc(CN2CCCC(C(=O)c3sccc3C)C2)o1 (stereo unspecified)	0	0	0	0	66.0	0
Cc1ccsc1C(=O)C1CCCN(Cc2cnc(N3CCCC3)s2)C1 (stereo unspecified)	0	0	0	0	63.3	0
O=C(Nc1nc(-c2ccccc2)c(-c2ccccc2)s1)c1ccc(S(=O)(=O)N(CCCl)CCCl)cc1	0	0	0	0	56	0
COc1ccc(Cn2c(O)c(/C=N/NC(=O)c3ccncc3)c(=O)[nH]c2=O)cc1	0	0	0	0	0	0
O=P(Nc1ccccc1)(Nc1ccccc1)Oc1ccc(Cl)cc1	0	0	0	0	0	0
CCOc1cc2c(cc1OCC)-n1cccc1C(c1cc(OC)ccc1F)NC2 (stereo unspecified)	0	0	0	0	0	0
Clc1ccc(COC(Cn2ccnc2)c2ccc(Cl)cc2Cl)c(Cl)c1 (stereo unspecified)	108.3	-	102.3	0	0	0
